Test results: ChEMBL document CHEMBL4725355, “Design, Synthesis, and Preclinical Evaluation of 3-Methyl-6-(5-thiophenyl)-1,3-dihydro-imidazo[4,5-b]pyridin-2-ones as Selective GluN2B Negative Allosteric Modulators for the Treatment of Mood Disorders” (J Med Chem, 2020)

Key:
[1] = Tmax in Sprague-Dawley rat at 250 mg/kg, po administered via gavage after 24 hrs using HPMC formulation by LC-MS/MS analysis; format: ADME, organism-based; settings: in vivo
How it was run: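 Single oral gavage of a 5% HPMC suspension at 125, 250, 500 or 1000 mg/kg to male Sprague Dawley rats, 3 per group. Plasma was sampled at 6 time points from 0.5 to 24 h.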

[2] = Drug level in Sprague-Dawley rat brain hippocampus at 0.03 mg/kg, iv after 120 min by LC-MS/MS analysis; format: ADME, organism-based; settings: read-out: Drug uptake
How it was run: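 Single i.v. dose of 0.03 mg/kg in 50% (w/v) PEG/water, pH 7.4; rats n=3 per group, killed at 5, 10, 30, 60 and 120 min. Cerebellum, cortex, striatum and hippocampus dissected, weighed and homogenized; drug quantified by LC-MS/MS and normalized to tissue weight. P<0.05 taken as significant versus cerebellum.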

[3] = Intrinsic clearance in dog liver microsomes at 1 uM after 5 to 60 mins in presence of NADPH by LC-MS/MS analysis; format: ADME, Canis lupus familiaris, Microsome; settings: time 5-60 min, read-out: CLH
[4] = Half life in monkey at 0.1 mg/kg, iv by LC-MS/MS analysis; format: ADME, organism-based, Macaca mulatta; settings: rhesus monkey, in vivo
[5] = Oral bioavailability in Sprague-Dawley rat at 2.5 mg/kg by LC-MS/MS analysis; format: ADME, organism-based; settings: in vivo
[6] = (§1) Ratio of Cmax in Sprague-Dawley rat at 250 mg/kg, po administered via gavage after 24 hrs using HPMC formulation by LC-MS/MS analysis to EC70 for ex vivo receptor occupancy at GluN2B in po dosed Sprague-Dawley rat assessed as 3-[3H] 1-(azetidin-1-yl)-2-[6-(4-fluoro-3-methyl-phenyl)pyrrolo[3,2-b]pyridin-1-yl]-ethanone labelling; format: ADME, organism-based
[7] = Cmax in Sprague-Dawley rat at 500 mg/kg/day, po administered as nanosuspension measured for 14 days measured post last dose by LC-MS/MS analysis; format: ADME, organism-based; design: route oral, time 14 day, dose 500 mg/kg/day; settings: in vivo
How it was run: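 Repeated daily oral dosing of the nanosuspension to rats for 14 days, up to 500 mg/kg/day.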

[8] = AUC (infinity) in monkey at 0.1 mg/kg, iv by LC-MS/MS analysis; format: ADME, organism-based, Macaca mulatta; design: time infinity, route intravenous, dose 0.1 mg/kg; settings: rhesus monkey, in vivo
[9] = Tmax in Sprague-Dawley rat at 250 mg/kg, po administered via gavage after 24 hrs using nanosuspension formulation by LC-MS/MS analysis; format: ADME, organism-based; settings: in vivo
How it was run: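 Single oral gavage of a nanosuspension (API:polymer 4:1), diluted with vehicle on the dosing day, at 100, 250 or 500 mg/kg to male Sprague Dawley rats, 3 per dose. Plasma was sampled from 0.5 to 24 h.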

Cytochrome P450 3A4 = Cytochrome P450 3A4 (Homo sapiens, UniProt P08684); test: Time-dependent inhibition of CYP3A4 in human liver microsomes at 10 uM using nifedipine as substrate by LC-MS/MS analysis; format: ADME
Sequence of Cytochrome P450 3A4 (P08684 whole entry): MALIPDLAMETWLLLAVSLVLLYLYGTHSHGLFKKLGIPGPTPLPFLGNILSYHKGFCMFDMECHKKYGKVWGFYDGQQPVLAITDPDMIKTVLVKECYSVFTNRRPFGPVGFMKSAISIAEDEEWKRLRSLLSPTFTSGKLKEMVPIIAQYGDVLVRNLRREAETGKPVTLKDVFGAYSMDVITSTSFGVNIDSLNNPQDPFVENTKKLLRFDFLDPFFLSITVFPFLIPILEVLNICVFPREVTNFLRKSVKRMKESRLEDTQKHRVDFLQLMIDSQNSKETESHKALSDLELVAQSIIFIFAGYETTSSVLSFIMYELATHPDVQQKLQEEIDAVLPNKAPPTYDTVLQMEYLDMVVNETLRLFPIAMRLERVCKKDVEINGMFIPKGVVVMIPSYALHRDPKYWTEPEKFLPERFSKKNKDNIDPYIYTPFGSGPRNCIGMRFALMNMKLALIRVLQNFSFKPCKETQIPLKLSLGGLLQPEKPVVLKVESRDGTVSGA
How it was run: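 CYP3A4 time-dependent inhibition in human liver microsomes. The compound (0.4 to 10 μM) was tested with and without 30 min preincubation. IC50 was taken from percent activity remaining versus vehicle, averaged over two independent experiments. A >2-fold IC50 shift after preincubation was the threshold for time-dependent inhibition.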

[10] = Half life in Sprague-Dawley rat at 2.5 mg/kg, po by LC-MS/MS analysis; format: ADME, organism-based; settings: in vivo
[11] = as §1, with “500” for “250”, “nanosuspension” for “HPMC”; format: ADME, organism-based
[12] = AUC (0 to 24 hrs) in Sprague-Dawley rat at 100 mg/kg, po administered via gavage after 24 hrs using nanosuspension formulation by LC-MS/MS analysis; format: ADME, organism-based; design: route oral, dose 100 mg/kg, time <=24; settings: in vivo
How it was run: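 Single oral gavage dose to male Sprague Dawley rats, 3 per dose level. Vehicles were a standard suspension in 5% HPMC (125, 250, 500 or 1000 mg/kg) or a nanosuspension (API:polymer 4:1), with stock diluted in vehicle on the day of dosing (100, 250 or 500 mg/kg). Blood was sampled at time points from 0.5 to 24 h.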

[13] = Volume of distribution at steady state in Sprague-Dawley rat at 0.5 mg/kg, iv or 2.5 mg/kg, po using 1:1 PEG-400/water formulation by LC-MS/MS analysis; format: ADME, organism-based; settings: in vivo
How it was run: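 Rat PK at 0.5 mg/kg i.v. and 2.5 mg/kg p.o., vehicle 1:1 PEG400/water. n=3, values given as mean ± SD.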

[14] = Oral bioavailability in dog at 0.5 mg/kg by LC-MS/MS analysis; format: ADME, organism-based, Canis lupus familiaris; settings: in vivo
[15] = biological target: T1, Aryl hydrocarbon receptor (Homo sapiens, UniProt P35869); test: Activation of human AHR expressed in human 1A2-DRE cells assessed as induction of CYP1A by luciferase reporter gene assay relative to control; format: ADME, cell-based
T1 sequence (P35869 whole entry): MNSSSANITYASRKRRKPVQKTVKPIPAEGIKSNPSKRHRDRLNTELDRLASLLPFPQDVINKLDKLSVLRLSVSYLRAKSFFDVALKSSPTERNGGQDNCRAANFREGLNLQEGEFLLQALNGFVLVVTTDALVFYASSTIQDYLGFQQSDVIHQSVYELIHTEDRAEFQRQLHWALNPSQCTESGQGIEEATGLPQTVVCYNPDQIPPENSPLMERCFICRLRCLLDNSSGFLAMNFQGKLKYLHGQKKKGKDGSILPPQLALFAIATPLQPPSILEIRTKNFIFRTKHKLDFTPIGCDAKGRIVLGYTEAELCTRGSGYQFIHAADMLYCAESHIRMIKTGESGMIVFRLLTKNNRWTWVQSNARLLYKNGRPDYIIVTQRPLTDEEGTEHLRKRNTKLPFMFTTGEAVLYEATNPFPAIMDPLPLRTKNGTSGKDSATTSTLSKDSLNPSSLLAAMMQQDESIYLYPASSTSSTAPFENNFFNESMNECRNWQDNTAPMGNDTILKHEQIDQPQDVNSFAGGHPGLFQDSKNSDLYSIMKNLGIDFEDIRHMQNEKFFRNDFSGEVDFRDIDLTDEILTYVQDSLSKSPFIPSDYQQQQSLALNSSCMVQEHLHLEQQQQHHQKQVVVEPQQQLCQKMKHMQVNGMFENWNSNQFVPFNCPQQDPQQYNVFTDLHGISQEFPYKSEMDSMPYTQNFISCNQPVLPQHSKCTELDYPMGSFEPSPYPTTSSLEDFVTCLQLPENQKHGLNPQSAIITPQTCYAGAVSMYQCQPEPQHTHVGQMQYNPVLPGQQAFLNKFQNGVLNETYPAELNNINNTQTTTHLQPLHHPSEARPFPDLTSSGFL
How it was run: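 Luciferase reporter lines were used. DPX2 is HepG2 carrying human PXR plus a CYP3A4 promoter-luciferase construct. 1A2-DRE carries human AhR plus a CYP1A2 promoter with 3 DRE copies. Luminescence was read with ONE-Glo. Activation was expressed relative to rifampicin (PXR) or omeprazole (AhR).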

[16] = Volume of distribution at steady state in dog at 0.1 mg/kg, iv by LC-MS/MS analysis; format: ADME, organism-based, Canis lupus familiaris; settings: in vivo, read-out: Vdss

- Tmax [1]: 2.7 h
- concentration at 2 h [2]: 10.1 ng/mL
- microsomal CLint at 1 µM [3]: 14.7 µL/min/mg
- half-life [4]: 1.1 h
- bioavailability [5]: 132%
- Ratio [6]: 8
- Cmax [7]: 21700 ng/mL
- AUC(0-inf) [8]: 190 ng·h/mL
- Tmax [9]: 2.7 h
- TDI (Cytochrome P450 3A4): Not Active
- half-life [10]: 2.2 h
- Ratio [11]: 26
- AUC(0-t) [12]: 51900 ng·h/mL
- Vdss [13]: 1.9 L/kg
- bioavailability [14]: 43%
- Activity [15]: < 20%
- Vd [16]: 0.8 L/kg
SMILES: Cn1c(=O)n(CC(=O)N2CCC2)c2cc(-c3ccc(C(F)(F)F)s3)cnc21
